Data taken from ChEMBL document CHEMBL1151472, “In vitro interactions between tacrolimus and azoles against Candida albicans determined by different methods” (2008).
In brackets after ≈: the same amount, converted by molar mass.

How the values were obtained:
Type in all cases: functional
Candida albicans [1] = experiment: Antimicrobial activity against azole-resistant Candida albicans isolate CA10 after 48 hrs by broth microdilution method; conditions: isolate CA10, 48 h
Summary of the method: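 Broth microdilution per CLSI M27-A2 in RPMI 1640 (pH 7.0, 2% dextrose, 0.165 M MOPS), final inoculum 2.5 × 10^3 CFU/ml; 35°C without shaking for 48 h. Read visually (0–5 scale) and by OD 492 nm; MIC80 = lowest concentration giving 80% drop in absorbance versus drug-free control. Triplicate.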

Candida albicans [2] = experiment: Antimicrobial activity against azole-resistant Candida albicans isolate CA16 after 48 hrs by broth microdilution method; conditions: isolate CA16, 48 h
Summary of the method: (§1)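 CLSI M27-A2 broth microdilution was run in RPMI 1640 (pH 7.0, 2% dextrose, 0.165 M MOPS). Inoculum was 2.5 × 10^3 CFU/ml, incubated 35°C for 48 h without shaking. Plates were read visually (0–5 scale) and at OD 492 nm. MIC80 = lowest concentration giving an 80% absorbance decrease vs drug-free control. Triplicate.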

Candida albicans [3] = experiment: Antimicrobial activity against azole-resistant Candida albicans isolate CA10 co-treated with calcineurin signaling inhibitor tacrolimus after 48 hrs by microdilution checkerboard technique; conditions: isolate CA10, 48 h
Summary of the method: (§2)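 Checkerboard microdilution in MOPS-buffered RPMI 1640 (pH 7.0, 2% dextrose) with 2.5 × 10^3 CFU/ml for 48 h at 35°C. Final FK506 was 0.002–0.125 μg/ml. Azole finals were FLC 0.125–128 μg/ml, and ITR and VRC 0.008–8 μg/ml. MIC80 is an 80% OD492 decrease vs drug-free control. Interaction was scored by FICI (synergy ≤0.5, antagonism >4) and by ΔE from triplicates.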

Candida albicans [4] = experiment: Antimicrobial activity against azole-resistant Candida albicans isolate CA16 cotreated with calcineurin signaling inhibitor Tacrolimus after 48 hrs by microdilution checkerboard technique; conditions: isolate CA16, 48 h; summary of the method: as §2
Candida albicans [5] = experiment: Antimicrobial activity against azole-susceptible Candida albicans isolate CA8 after 48 hrs by broth microdilution method; conditions: isolate CA8, 48 h; summary of the method: as §1
Candida albicans [6] = experiment: Antimicrobial activity against azole-susceptible Candida albicans isolate CA14 assessed as log reduction in colony count at 1 ug/ml co-treated with calcineurin signaling inhibitor tacrolimus after 48 hrs by time killing test
Summary of the method: (§3)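 Time-kill was started at 10^5 CFU/ml, with 10 μg/ml FLC or 1 μg/ml ITR or VRC, alone or with 0.016 μg/ml FK506, and DMSO <1%, at 35°C. At 0, 6, 12, 24 and 48 h, aliquots were serially diluted and plated on Sabouraud agar, then counted after 48 h at 35°C. Triplicate means.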

Candida albicans [7] = experiment: Antimicrobial activity against azole-susceptible Candida albicans isolate CA12 co-treated with calcineurin signaling inhibitor tacrolimus after 48 hrs by microdilution checkerboard technique; conditions: isolate CA12, 48 h; summary of the method: as §2
Candida albicans [8] = experiment: Antimicrobial activity against azole-susceptible Candida albicans isolate CA5 co-treated with calcineurin signaling inhibitor tacrolimus after 48 hrs by microdilution checkerboard technique; conditions: isolate CA5, 48 h; summary of the method: as §2
Candida albicans [9] = experiment: Antimicrobial activity against azole-susceptible Candida albicans isolate CA129 co-treated with calcineurin signaling inhibitor tacrolimus after 48 hrs by microdilution checkerboard technique; conditions: isolate CA129, 48 h; summary of the method: as §2
Candida albicans [10] = experiment: Antimicrobial activity against azole-susceptible Candida albicans isolate CA8 co-treated with calcineurin signaling inhibitor tacrolimus after 48 hrs by microdilution checkerboard technique; conditions: isolate CA8, 48 h; summary of the method: as §2
Candida albicans [11] = experiment: Antimicrobial activity against azole-resistant Candida albicans isolate CA137 cotreated with calcineurin signaling inhibitor Tacrolimus after 48 hrs by microdilution checkerboard technique; conditions: isolate CA137, 48 h; summary of the method: as §2
Candida albicans [12] = experiment: Antimicrobial activity against azole-resistant Candida albicans isolate CA135 cotreated with calcineurin signaling inhibitor Tacrolimus after 48 hrs by microdilution checkerboard technique; conditions: isolate CA135, 48 h; summary of the method: as §2
Candida albicans [13] = experiment: Antimicrobial activity against azole-susceptible Candida albicans isolate CA14 after 48 hrs by broth microdilution method; conditions: isolate CA14, 48 h; summary of the method: as §1
Candida albicans [14] = experiment: Antimicrobial activity against azole-resistant Candida albicans isolate CA137 after 48 hrs by broth microdilution method; conditions: isolate CA137, 48 h; summary of the method: as §1
Candida albicans [15] = experiment: Antimicrobial activity against azole-susceptible Candida albicans isolate CA129 after 48 hrs by broth microdilution method; conditions: isolate CA129, 48 h; summary of the method: as §1
Candida albicans [16] = experiment: Antimicrobial activity against azole-resistant Candida albicans isolate CA135 after 48 hrs by broth microdilution method; conditions: isolate CA135, 48 h; summary of the method: as §1
Candida albicans [17] = experiment: Antimicrobial activity against azole-resistant Candida albicans isolate CA10 assessed as log reduction in colony count at 1 ug/ml co-treated with calcineurin signaling inhibitor tacrolimus after 48 hrs by XTT assay
Summary of the method: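 Same time-kill setup (10^5 CFU/ml start, azole ± 0.016 μg/ml FK506, 35°C). At each time point, aliquots were mixed 1:1 with XTT (0.5 g/liter in Ringer's lactate) plus 10 μM menadione final. Incubation was in the dark for up to 2 h at 35°C, then formazan was read at 492 nm. OD was converted to CFU via a standard curve (Y = 4.2610x + 4.2087). Triplicate.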

Candida albicans [18] = experiment: Antimicrobial activity against azole-resistant Candida albicans isolate CA15 cotreated with calcineurin signaling inhibitor Tacrolimus after 48 hrs by microdilution checkerboard technique; conditions: isolate CA15, 48 h; summary of the method: as §2
Candida albicans [19] = experiment: Antimicrobial activity against azole-resistant Candida albicans isolate CA15 after 48 hrs by broth microdilution method; conditions: isolate CA15, 48 h; summary of the method: as §1
Candida albicans [20] = experiment: Antimicrobial activity against azole-resistant Candida albicans isolate CA10 assessed as log reduction in colony count at 1 ug/ml co-treated with calcineurin signaling inhibitor tacrolimus after 48 hrs by time killing test; summary of the method: as §3
Candida albicans [21] = experiment: Antimicrobial activity against azole-susceptible Candida albicans isolate CA14 assessed as log reduction in colony count at 1 ug/ml co-treated with calcineurin signaling inhibitor tacrolimus after 48 hrs by XTT assay
Summary of the method: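 Time-kill assay starting at 10^5 CFU/ml with azole 1 μg/ml plus FK506 0.016 μg/ml at 35°C, with a drug-free control and DMSO <1%. At 48 h, a 100 μl aliquot was mixed with XTT-menadione (XTT 0.5 g/liter in Ringer's lactate, menadione 10 μM final) and incubated in the dark up to 2 h at 35°C. A492 was converted to CFU by standard curve (Y = 4.2610x + 4.2087).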

Candida albicans [22] = experiment: Antimicrobial activity against azole-susceptible Candida albicans isolate CA12 after 48 hrs by broth microdilution method; conditions: isolate CA12, 48 h; summary of the method: as §1
Candida albicans [23] = experiment: Antimicrobial activity against azole-susceptible Candida albicans isolate CA14 co-treated with calcineurin signaling inhibitor tacrolimus after 48 hrs by microdilution checkerboard technique; conditions: isolate CA14, 48 h; summary of the method: as §2
Candida albicans [24] = experiment: Antimicrobial activity against azole-susceptible Candida albicans isolate CA5 after 48 hrs by broth microdilution method; conditions: isolate CA5, 48 h; summary of the method: as §1

## CCC(C)n1ncn(-c2ccc(N3CCN(c4ccc(OCC5COC(Cn6cncn6)(c6ccc(Cl)cc6Cl)O5)cc4)CC3)cc2)c1=O (configuration not stated) [ITRACONAZOLE]
Candida albicans [1]
  MIC: 128 µg/mL (≈ 181 µM)
Candida albicans [2]
  MIC: 32 µg/mL (≈ 45.3 µM)
Candida albicans [3]
  MIC: 0.031 µg/mL
Candida albicans [4]
  MIC: 0.016 µg/mL
Candida albicans [5]
  MIC: 0.016 µg/mL (≈ 0.0227 µM)
Candida albicans [6]
  Activity: 2.13
Candida albicans [7]
  MIC: 0.031 µg/mL
Candida albicans [8]
  MIC: 0.031 µg/mL
Candida albicans [9]
  MIC: 0.031 µg/mL
Candida albicans [10]
  MIC: 0.008 µg/mL
Candida albicans [11]
  MIC: 0.063 µg/mL
Candida albicans [12]
  MIC: 0.016 µg/mL
Candida albicans [13]
  MIC: 0.063 µg/mL (≈ 0.0893 µM)
Candida albicans [14]
  MIC: 16 µg/mL (≈ 22.7 µM)
Candida albicans [15]
  MIC: 0.063 µg/mL (≈ 0.0893 µM)
Candida albicans [16]
  MIC: 16 µg/mL (≈ 22.7 µM)
Candida albicans [17]
  Activity: 2.46
Candida albicans [18]
  MIC: 0.063 µg/mL
Candida albicans [19]
  MIC: 32 µg/mL (≈ 45.3 µM)
Candida albicans [20]
  Activity: 2.12
Candida albicans [21]
  Activity: 1.4
Candida albicans [22]
  MIC: 0.063 µg/mL (≈ 0.0893 µM)
Candida albicans [23]
  MIC: 0.031 µg/mL
Candida albicans [24]
  MIC: 0.031 µg/mL (≈ 0.0439 µM)

## C[C@@H](c1ncncc1F)[C@](O)(Cn1cncn1)c1ccc(F)cc1F [VORICONAZOLE]
Candida albicans [1]
  MIC: 64 µg/mL (≈ 183 µM)
Candida albicans [2]
  MIC: 8 µg/mL (≈ 22.9 µM)
Candida albicans [3]
  MIC: 0.008 µg/mL
Candida albicans [4]
  MIC: 0.008 µg/mL
Candida albicans [5]
  MIC: 0.008 µg/mL (≈ 0.0229 µM)
Candida albicans [6]
  Activity: 1.49
Candida albicans [7]
  MIC: 0.016 µg/mL
Candida albicans [8]
  MIC: 0.016 µg/mL
Candida albicans [9]
  MIC: 0.008 µg/mL
Candida albicans [10]
  MIC: 0.016 µg/mL
Candida albicans [11]
  MIC: 0.008 µg/mL
Candida albicans [12]
  MIC: 0.016 µg/mL
Candida albicans [13]
  MIC: 0.008 µg/mL (≈ 0.0229 µM)
Candida albicans [14]
  MIC: 8 µg/mL (≈ 22.9 µM)
Candida albicans [15]
  MIC: 0.016 µg/mL (≈ 0.0458 µM)
Candida albicans [16]
  MIC: 8 µg/mL (≈ 22.9 µM)
Candida albicans [17]
  Activity: 2.26
Candida albicans [18]
  MIC: 0.008 µg/mL
Candida albicans [19]
  MIC: 8 µg/mL (≈ 22.9 µM)
Candida albicans [20]
  Activity: 2.15
Candida albicans [22]
  MIC: 0.031 µg/mL (≈ 0.0887 µM)
Candida albicans [23]
  MIC: 0.008 µg/mL
Candida albicans [24]
  MIC: 0.016 µg/mL (≈ 0.0458 µM)
